Experimental data as given in ChEMBL document CHEMBL1130321, “Synthesis and in vitro activity of 3 beta-substituted-3 alpha-hydroxypregnan-20-ones: allosteric modulators of the GABAA receptor” (J Med Chem, 1997).
pIC50: −log10 of the molar value.

Legend:
[1] = molecular target: GABA-A receptor; anion channel; assay: Ability to allosterically modulate the binding of [35S]TBPS to gamma-aminobutyric-acid A receptor in rat brain cortical P2 membranes.; format: cell membranes, Membrane
In short: (§1)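 Rat cortical P2 membranes washed in 200 mM NaCl/50 mM Na-K phosphate pH 7.4. Incubated with 2 nM [35S]TBPS, 5 µM GABA and compound at nine concentrations from 1 nM to 10 µM final (DMSO 0.5% final), 90 min at room temperature. Nonspecific binding was defined with 2 µM unlabeled TBPS. Read-out was filtration and scintillation counting. IC50 and Imax came from partial or full inhibition fits chosen by F-test. Values are mean ± SEM of 3-9 experiments.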

Rattus norvegicus [2] = species on record: Rattus norvegicus; assay: Percent of maximal extent of inhibition was calculated by fitting [35S]TBPS inhibition data to a sigmoid function (rat brain cortical P2 membranes) at 10 uM concentration; format: functional
In short: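 Rat cortical P2 membranes washed in 200 mM NaCl/50 mM Na-K phosphate, pH 7.4. Incubated 90 min at room temperature with 2 nM [35S]TBPS, 5 μM GABA and steroid in DMSO (0.5% final). Nonspecific binding defined with 2 μM unlabeled TBPS. Filtration, scintillation counting. Partial or full inhibition model chosen by F-test.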

Rattus norvegicus [3] = species on record: Rattus norvegicus; assay: Percent of maximal extent of inhibition was calculated by fitting [35S]TBPS inhibition data to a sigmoid function (rat brain cortical P2 membranes).; format: functional; in short: as §1
[4] = molecular target: GABA-A receptor; anion channel; assay: Allosteric modulation of [35S]TBPS binding to Gamma-aminobutyric acid A receptor in rat brain cortical P2 membranes (inhibits binding with two components); format: cell membranes, Membrane; in short: as §1

Structure (SMILES) | pIC50 [1] | Imax (Rattus norvegicus [2]) | Imax (Rattus norvegicus [3]) | pIC50 [4]
CSC[C@@]1(O)CC[C@@]2(C)[C@@H](CC[C@@H]3[C@@H]2CC[C@]2(C)[C@@H](C(C)=O)CC[C@@H]32)C1 | < 5.00 | 46% | – | –
CC(=O)[C@H]1CC[C@H]2[C@@H]3CC[C@@H]4C[C@H](O)CC[C@]4(C)[C@H]3CC[C@]12C [ELTANOLONE] | – | – | 65% | 7.36
